Assay results from ChEMBL document CHEMBL4020838, “The Discovery of ( S)-1-(6-(3-((4-(1-(Cyclopropanecarbonyl)piperidin-4-yl)-2-methylphenyl)amino)-2,3-dihydro-1 H-inden-4-yl)pyridin-2-yl)-5-methyl-1 H-pyrazole-4-carboxylic Acid, a Soluble Guanylate Cyclase Activator Specifically Designed for Topical Ocular Delivery as a Therapy for Glaucoma” (J Med Chem, 2018).
The source made the active and inactive calls. The rule behind the calls is not given here.

Columns and labels:
[1] = Activation of HUVEC-derived soluble guanylate cyclase expressed in CHOK1 cells assessed as increase in cGMP production after 1 hr by HTRF assay; format: cell-based
In short: (§1)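 High-throughput assay in Chinese hamster ovary cells expressing sGC. cGMP was measured across a dose range. EC50 and Emax (maximal cGMP produced) were taken from the dose-response curve.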

Homo sapiens [2] = organism: Homo sapiens; test: Activation of HUVEC-derived soluble guanylate cyclase expressed in CHOK1 cells assessed as increase in cGMP production after 1 hr by HTRF assay relative to 1-{6-[5-chloro-2-({4-[trans-4-(trifluoromethyl)cyclohexyl]-benzyl}oxy)phenyl)pyridin-2-yl)-5-(trifluoromethyl)-1H-pyrazole-4-carboxylic acid; format: cell-based; in short: as §1
[3] = Activation of soluble guanylate cyclase in human GTM3 cells assessed as increase in cGMP production after 30 mins by fluorescence assay; format: cell-based
In short: (§2)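 Immortalized glaucomatous trabecular meshwork (GTM-3) cells expressing endogenous levels of sGC were used. cGMP was read across a dose range. EC50 and Emax were derived from the dose-response curve.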

Homo sapiens [4] = organism: Homo sapiens; test: Activation of soluble guanylate cyclase in human GTM3 cells assessed as increase in cGMP production after 30 mins by fluorescence assay relative to 1-{6-[5-chloro-2-({4-[trans-4-(trifluoromethyl)cyclohexyl]-benzyl}oxy)phenyl)pyridin-2-yl)-5-(trifluoromethyl)-1H-pyrazole-4-carboxylic acid; format: cell-based; in short: as §2
Oryctolagus cuniculus [5] = test: Toxicity in New Zealand albino rabbit eye up to 300 ug administered as single topical dose measured up to 24 hrs post dose; details: in vivo, topical_or_ocular
Cynomolgus monkey [6] = test: Toxicity in laser-induced ocular hypertensive cynomolgus monkey eye at 30 ug administered as single topical dose; design: species or system Macaca fascicularis; details: in vivo, topical_or_ocular
[7] = Dissociation constant, pKa of the compound; format: physicochemical
Oryctolagus cuniculus [8] = test: Toxicity in New Zealand albino rabbit assessed as conjunctival hyperemia at 30 ug administered as single topical dose measured up to 24 hrs post dose; details: in vivo, topical_or_ocular
Oryctolagus cuniculus [9] = test: Toxicity in New Zealand albino rabbit assessed as excessive blinking at 30 ug administered as single topical dose measured up to 24 hrs post dose; details: in vivo, topical_or_ocular
Cynomolgus monkey [10] = test: Reduction of intraocular pressure in laser-induced ocular hypertensive cynomolgus monkey at 30 ug administered as single topical dose measured after 6 to 24 hrs; format: functional; details: Macaca fascicularis

Row | Structure (SMILES) | EC50 ([1]; CHO-K1, 1 h) | EC50 ([3]; Homo sapiens, GTM3, 0.5 h) | EC50 [1] | Emax (Homo sapiens [2]) | Emax (Homo sapiens [4]) | other results
1 | O=C(Nc1ccc(S(=O)(=O)N2CCOCC2)cc1)c1cc(Cl)ccc1NS(=O)(=O)c1ccc(Cl)s1 | 870 nM | – | – | 95% | – | –
2 | Cc1cc(COc2ccc(C3CCN(C(=O)C4CC4)CC3)cc2C)c(-c2cccc(-n3ncc(C(=O)O)c3C(F)(F)F)n2)s1 | < 0.1 nM | 53 nM | – | 101% | 100% | –
3 | CCc1csc(-c2cccc(-n3ncc(C(=O)O)c3C(F)(F)F)n2)c1COc1ccc(C2CCN(C(=O)C3CC3)CC2)cc1C | 6 nM | 160 nM | – | 105% | 70% | –
4 | O=C(O)CCCCN(CCc1ccccc1OCc1ccc(CCc2ccccc2)cc1)Cc1ccc(C(=O)O)cc1 [CINACIGUAT] | 1 nM | 4 nM | – | 93% | 15% | –
5 | CCc1cc(OCC2=C(c3cccc(-n4ncc(C(=O)O)c4C(F)(F)F)n3)CCCC2C)ccc1C1CCN(C(=O)C2CC2)CC1 (stereo in doubt; (-)-17) [listing 1 of 2 here] | – | – | 9 nM | – | – | EC50 [3]: 170 nM
6 | Cc1cc(C2CCN(C(=O)C3CC3)CC2)ccc1OC1CCc2cccc(-c3cccc(-n4ncc(C(=O)O)c4C(F)(F)F)n3)c21 (single isomer, unassigned; (+)) [listing 1 of 2 here] | – | – | – | 102% | 100% | –
7 | Cc1cc(C2CCN(C(=O)C3CC3)CC2)ccc1OC1CCc2cccc(-c3cccc(-n4ncc(C(=O)O)c4C(F)(F)F)n3)c21 (single isomer, unassigned; (-)) [listing 1 of 2 here] | – | – | – | 100% | – | –
8 | Cc1cc2c(c(-c3cccc(-n4ncc(C(=O)O)c4C(F)(F)F)n3)c1)C(Nc1ccc(C3CCN(C(=O)C4CC4)CC3)cc1C)CC2 (single isomer, unassigned; (-)) [listing 1 of 2 here] | – | – | – | 99% | – | –
9 | CCc1cc(OCC2=C(c3cccc(-n4ncc(C(=O)O)c4C(F)(F)F)n3)CCCC2C)ccc1C1CCN(C(=O)C2CC2)CC1 (single isomer, unassigned; (+)) [listing 1 of 2 here] | – | – | – | 102% | 85% | –
10 | Cc1cc(C2CCN(C(=O)C3CC3)CC2)ccc1NC1CCc2cccc(-c3cccc(-n4ncc(C(=O)O)c4C)n3)c21 (stereo in doubt; (-)-23) [listing 1 of 2 here] | – | – | – | 102% | 82% | –
11 | Cc1cc(C2CCN(C(=O)C3CC3)CC2)ccc1OCC1=C(c2cccc(-n3ncc(C(=O)O)c3C(F)(F)F)n2)CCCC1 | 0.35 nM | 85 nM | – | 101% | 110% | –
12 | CCc1cc(OCC2=C(c3cccc(-n4ncc(C(=O)O)c4C(F)(F)F)n3)CCCC2(C)C)ccc1C1CCN(C(=O)C2CC2)CC1 | 1 nM | 140 nM | – | 99% | 71% | –
13 | CCc1cc(OCC2=C(c3cccc(-n4ncc(C(=O)O)c4C)n3)CCCC2C)ccc1C1CCN(C(=O)C2CC2)CC1 (single isomer, unassigned; (+)) [listing 1 of 2 here] | – | – | – | 101% | 120% | Activity (Cynomolgus monkey [10]): Active
14 | Cc1cc2c(c(-c3cccc(-n4ncc(C(=O)O)c4C(F)(F)F)n3)c1)C(Nc1ccc(C3CCN(C(=O)C4CC4)CC3)cc1C)CC2 (single isomer, unassigned; (+)) [listing 2 of 2 here] | – | – | – | 101% | 85% | –
15 | Cc1cc(C2CCN(C(=O)C3CC3)CC2)ccc1OCc1ccsc1-c1cccc(-n2ncc(C(=O)O)c2C(F)(F)F)n1 | 4.5 nM | – | – | 102% | – | –
16 | CCc1cc(OCC2=C(c3cccc(-n4ncc(C(=O)O)c4C)n3)CCCC2C)ccc1C1CCN(C(=O)C2CC2)CC1 (stereo in doubt; (-)-24) [listing 2 of 2 here] | – | – | – | 101% | – | –
17 | CCc1cc(OCC2=C(c3cccc(-n4ncc(C(=O)O)c4C(F)(F)F)n3)CCCC2C)ccc1C1CCN(C(=O)C2CC2)CC1 (single isomer, unassigned; (+)) [listing 2 of 2 here] | – | – | 1 nM | – | – | EC50 [3]: 6 nM; Activity (Oryctolagus cuniculus [8]): Toxic; Activity (Oryctolagus cuniculus [9]): Toxic
18 | Cc1cc(C2CCN(C(=O)C3CC3)CC2)ccc1OCc1c(C)csc1-c1cccc(-n2ncc(C(=O)O)c2C(F)(F)F)n1 | < 0.5 nM | 40 nM | – | 100% | 100% | –
19 | Cc1cc(C2CCN(C(=O)C3CC3)CC2)ccc1OC1CCc2cccc(-c3cccc(-n4ncc(C(=O)O)c4C(F)(F)F)n3)c21 (single isomer, unassigned; (-)) [listing 2 of 2 here] | – | – | 7 nM | – | – | –
20 | Cc1cc(C2CCN(C(=O)C3CC3)CC2)ccc1NC1CCc2cccc(-c3cccc(-n4ncc(C(=O)O)c4C(F)(F)F)n3)c21 (single isomer, unassigned; (+)) [listing 2 of 2 here] | – | – | – | 100% | 89% | –
21 | Cc1cc(C2CCN(C(=O)C3CC3)CC2)ccc1NC1CCc2cccc(-c3cccc(-n4ncc(C(=O)O)c4C(F)(F)F)n3)c21 (single isomer, unassigned; (-)) [listing 2 of 2 here] | – | – | – | 101% | 97% | –
22 | Cc1cc(C2CCN(C(=O)C3CC3)CC2)ccc1OC1CCc2cccc(-c3cccc(-n4ncc(C(=O)O)c4C(F)(F)F)n3)c21 (single isomer, unassigned; (+)) [listing 2 of 2 here] | – | 10 nM | 1 nM | – | – | –
23 | Cc1cc(C2CCN(C(=O)C3CC3)CC2)ccc1NC1CCc2cccc(-c3cccc(-n4ncc(C(=O)O)c4C)n3)c21 (stereo in doubt; (+)-23) [listing 2 of 2 here] | – | – | – | 104% | 106% | Activity (Cynomolgus monkey [10]): Active
24 | CCc1cc(OCC2=C(c3cccc(-n4ncc(C(=O)O)c4C)n3)CCCC2C)ccc1C1CCN(C(=O)C2CC2)CC1 (single isomer, unassigned; (+)) [listing 2 of 2 here] | – | 9 nM | < 0.5 nM | – | – | Activity (Oryctolagus cuniculus [5]): Non-Toxic; Activity (Cynomolgus monkey [6]): Non-Toxic
25 | CCc1cc(OCC2=C(c3cccc(-n4ncc(C(=O)O)c4C(F)(F)F)n3)CCCC2C)ccc1C1CCN(C(=O)C2CC2)CC1 (stereo in doubt; (-)-17) [listing 2 of 2 here] | – | – | – | 100% | 63% | –

Further lines, with some results ahead:

Row | EC50 ([1]; CHO-K1, 1 h) | EC50 ([3]; Homo sapiens, GTM3, 0.5 h) | EC50 [1] | Structure (SMILES) | Emax (Homo sapiens [2]) | Emax (Homo sapiens [4]) | other results
26 | 162 nM | – | – | Cc1c(C(=O)O)cnn1-c1nc(-c2cccc(C(F)(F)F)c2)cs1 | 105% | – | –
27 | 2.5 nM | – | – | Cc1cc(C2CCN(C(=O)C3CC3)CC2)ccc1OCC1=C(c2cccc(-n3ncc(C(=O)O)c3C(F)(F)F)n2)CCC1 | 101% | – | –
28 | 430 nM | – | – | Cc1cc(C2CCN(CC3CC3)CC2)ccc1OCc1ccsc1-c1cccc(-n2ncc(C(=O)O)c2C(F)(F)F)n1 | 88% | – | –
29 | – | – | 3 nM | CCc1cc(OCC2=C(c3cccc(-n4ncc(C(=O)O)c4C)n3)CCCC2C)ccc1C1CCN(C(=O)C2CC2)CC1 (stereo in doubt; (-)-24) [listing 1 of 2 here] | – | – | –
30 | – | – | 37 nM | Cc1cc(C2CCN(C(=O)C3CC3)CC2)ccc1NC1CCc2cccc(-c3cccc(-n4ncc(C(=O)O)c4C(F)(F)F)n3)c21 (single isomer, unassigned; (-)) [listing 1 of 2 here] | – | – | EC50 [3]: 1200 nM
31 | – | – | < 0.5 nM | Cc1cc(C2CCN(C(=O)C3CC3)CC2)ccc1NC1CCc2cccc(-c3cccc(-n4ncc(C(=O)O)c4C)n3)c21 (stereo in doubt; (+)-23) [listing 1 of 2 here] | – | – | EC50 [3]: 5 nM; Activity (Oryctolagus cuniculus [5]): Non-Toxic; Activity (Cynomolgus monkey [6]): Non-Toxic; pKa [7]: 4.3
32 | 0.15 nM | 520 nM | – | Cc1cc(C2CCN(C(=O)C3CC3)CC2)ccc1OCc1cc(Cl)sc1-c1cccc(-n2ncc(C(=O)O)c2C(F)(F)F)n1 | 99% | 97% | –
33 | – | – | 17 nM | Cc1cc(C2CCN(C(=O)C3CC3)CC2)ccc1NC1CCc2cccc(-c3cccc(-n4ncc(C(=O)O)c4C)n3)c21 (stereo in doubt; (-)-23) [listing 2 of 2 here] | – | – | EC50 [3]: 490 nM
34 | – | 55 nM | 1 nM | Cc1cc2c(c(-c3cccc(-n4ncc(C(=O)O)c4C(F)(F)F)n3)c1)C(Nc1ccc(C3CCN(C(=O)C4CC4)CC3)cc1C)CC2 (single isomer, unassigned; (+)) [listing 1 of 2 here] | – | – | pKa [7]: 3.1
35 | – | – | < 0.5 nM | Cc1cc(C2CCN(C(=O)C3CC3)CC2)ccc1NC1CCc2cccc(-c3cccc(-n4ncc(C(=O)O)c4C(F)(F)F)n3)c21 (single isomer, unassigned; (+)) [listing 1 of 2 here] | – | – | EC50 [3]: 3 nM; Activity (Oryctolagus cuniculus [8]): Toxic; Activity (Oryctolagus cuniculus [9]): Toxic
36 | – | – | 24 nM | Cc1cc2c(c(-c3cccc(-n4ncc(C(=O)O)c4C(F)(F)F)n3)c1)C(Nc1ccc(C3CCN(C(=O)C4CC4)CC3)cc1C)CC2 (single isomer, unassigned; (-)) [listing 2 of 2 here] | – | – | –
37 | 2 nM | 180 nM | – | CCc1cc(COc2ccc(C3CCN(C(=O)C4CC4)CC3)cc2C)c(-c2cccc(-n3ncc(C(=O)O)c3C(F)(F)F)n2)s1 | 103% | 68% | –
38 | 2.5 nM | 320 nM | – | Cc1cc(C2CCN(C(=O)C3CC3)CC2)ccc1OC1CCc2cccc(-c3cccc(-n4cc(C(=O)O)cn4)n3)c21 (single isomer, unassigned; (+)) | 103% | 70% | –
39 | 25 nM | – | – | CCC(=O)N1CCC(c2ccc(OCc3ccsc3-c3cccc(-n4ncc(C(=O)O)c4C(F)(F)F)n3)cc2)CC1 | 101% | – | –
40 | 4200 nM | – | – | Cc1cc(C2CCNCC2)ccc1OCc1ccsc1-c1cccc(-n2ncc(C(=O)O)c2C(F)(F)F)n1 | 73% | – | –
